Source: ChEMBL document CHEMBL3046131, “Synthesis and quantitative structure-activity relationship (QSAR) study of novel isoxazoline and oxime derivatives of podophyllotoxin as insecticidal agents” (2012)

What was measured:
Format in all cases: functional
Mythimna separata [1] = experiment: Insecticidal activity against pre-third-instar larvae of Mythimna separata (Oriental armyworm) in wheat leaves at 1 mg/mL after 33 days by leaf-dipping method; conditions: 792 h
How it was run: (§1)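 Compounds dissolved in acetone at 1 mg/mL. Fresh wheat leaves dipped 3 s, then dried at room conditions. Acetone-only leaves served as blank control and toosendanin as positive control. Ten larvae per dish fed treated leaves, replenished when consumed, for 48 h. Untreated fresh leaves were then given until adult emergence. Held at 25 ± 2 °C, 65−80% RH, 12 h/12 h light/dark. Activity calculated by formula.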

Mythimna separata [2] = experiment: Insecticidal activity against pre-third-instar larvae of Mythimna separata (Oriental armyworm) in wheat leaves at 1 mg/mL after 20 days by leaf-dipping method; conditions: 480 h; how it was run: as §1
Mythimna separata [3] = experiment: Insecticidal activity against pre-third-instar larvae of Mythimna separata (Oriental armyworm) in wheat leaves at 1 mg/mL after 5 days by leaf-dipping method; conditions: 120 h; how it was run: as §1

| SMILES | mortality at 1000 µg/mL (Mythimna separata [1]) | mortality at 1000 µg/mL (Mythimna separata [2]) | mortality at 1000 µg/mL (Mythimna separata [3]) |
| --- | --- | --- | --- |
| COc1cc([C@@H]2c3cc4c(cc3C3=NOC[C@H]3[C@@H]2C(=O)O)OCO4)cc(OC)c1OC | 41.4% | 31% | 20% |
| COc1cc([C@@H]2c3cc4c(cc3C(=O)[C@H]3COC(=O)[C@@H]23)OCO4)cc(OC)c1OC [PICROPODOPHYLLONE] | 27.6% | 20.7% | – |
| CCCCCCCC(=O)OC[C@@H]1[C@H](c2cc(OC)c(OC)c(OC)c2)c2cc3c(cc2C2=NOC[C@H]21)OCO3 | 17.2% | 6.9% | 0% |
| COc1ccc(C(=O)OC[C@@H]2[C@H](c3cc(OC)c(OC)c(OC)c3)c3cc4c(cc3C3=NOC[C@H]32)OCO4)cc1 | 37.9% | 13.8% | 6.7% |
| COc1cc([C@@H]2c3cc4c(cc3C(=O)[C@H]3COC(=O)[C@H]23)OCO4)cc(OC)c1OC [PODOPHYLLOTOXONE] | 17.2% | 3.5% | 6.7% |
| COc1cc([C@@H]2c3cc4c(cc3C3=NOC[C@H]3[C@@H]2C(=O)OCc2ccc([N+](=O)[O-])cc2)OCO4)cc(OC)c1OC | 27.6% | 24.1% | 23.3% |
| COc1cc([C@@H]2c3cc4c(cc3C3=NOC[C@H]3[C@@H]2COC=O)OCO4)cc(OC)c1OC | 24.1% | 10.3% | 0% |
| COc1cc([C@@H]2c3cc4c(cc3/C(=N/OS(=O)(=O)c3ccc(Cl)c([N+](=O)[O-])c3)[C@H]3COC(=O)[C@@H]23)OCO4)cc(OC)c1OC | 13.8% | 3.5% | 0% |
| COc1cc([C@@H]2c3cc4c(cc3C3=NOC[C@H]3[C@@H]2COC(=O)c2ccccc2)OCO4)cc(OC)c1OC | 41.4% | 27.6% | 26.7% |
| COc1cc([C@@H]2c3cc4c(cc3/C(=N/O)[C@H]3COC(=O)[C@@H]23)OCO4)cc(OC)c1OC | 17.2% | 6.9% | 0% |
| COc1ccc(S(=O)(=O)O/N=C2/c3cc4c(cc3[C@@H](c3cc(OC)c(OC)c(OC)c3)[C@@H]3C(=O)OC[C@H]23)OCO4)cc1 | 24.1% | 3.5% | 0% |
| COc1cc([C@@H]2c3cc4c(cc3/C(=N/OS(=O)(=O)c3ccc(C)cc3)[C@H]3COC(=O)[C@@H]23)OCO4)cc(OC)c1OC | 44.8% | 34.5% | 20% |
| CCc1ccc(S(=O)(=O)O/N=C2/c3cc4c(cc3[C@@H](c3cc(OC)c(OC)c(OC)c3)[C@@H]3C(=O)OC[C@H]23)OCO4)cc1 | 27.6% | 17.2% | 3.3% |
| COC(=O)[C@@H]1[C@H](c2cc(OC)c(OC)c(OC)c2)c2cc3c(cc2C2=NOC[C@H]21)OCO3 | 41.4% | 31% | 23.3% |
| CCCCNC(=O)[C@@H]1[C@H](c2cc(OC)c(OC)c(OC)c2)c2cc3c(cc2C2=NOC[C@H]21)OCO3 | 10.3% | 0% | 0% |
| COc1cc([C@@H]2c3cc4c(cc3/C(=N/OS(=O)(=O)c3ccccc3)[C@H]3COC(=O)[C@@H]23)OCO4)cc(OC)c1OC | 24.1% | 6.9% | 0% |
| COc1ccc(COC(=O)[C@@H]2[C@H](c3cc(OC)c(OC)c(OC)c3)c3cc4c(cc3C3=NOC[C@H]32)OCO4)cc1 | 44.8% | 37.9% | 26.7% |
| COc1cc([C@@H]2c3cc4c(cc3C3=NOC[C@H]3[C@@H]2C(=O)OCc2cccc(F)c2)OCO4)cc(OC)c1OC | 34.5% | 34.5% | 23.3% |

| SMILES | mortality at 1000 µg/mL (Mythimna separata [1]) | mortality at 1000 µg/mL (Mythimna separata [2]) | mortality at 1000 µg/mL (Mythimna separata [3]) |
| --- | --- | --- | --- |
| COc1cc([C@@H]2c3cc4c(cc3C3=NOC[C@H]3[C@@H]2CO)OCO4)cc(OC)c1OC [ISOXAZOLOPODOPHYLLOL] | 37.9% | 20.7% | 20% |
| COc1cc([C@@H]2c3cc4c(cc3/C(=N/OS(=O)(=O)c3ccc(Br)cc3)[C@H]3COC(=O)[C@@H]23)OCO4)cc(OC)c1OC | 27.6% | 10.3% | 0% |
| COc1cc([C@@H]2c3cc4c(cc3/C(=N/OS(=O)(=O)c3ccc(Cl)cc3)[C@H]3COC(=O)[C@@H]23)OCO4)cc(OC)c1OC | 55.2% | 37.9% | 26.7% |
| COc1cc([C@@H]2c3cc4c(cc3/C(=N\O)[C@H]3COC(=O)[C@H]23)OCO4)cc(OC)c1OC | 34.5% | 24.1% | 10% |
| COc1cc([C@@H]2c3cc4c(cc3/C(=N/OS(=O)(=O)c3cccc([N+](=O)[O-])c3)[C@H]3COC(=O)[C@@H]23)OCO4)cc(OC)c1OC | 13.8% | 3.5% | 0% |
| COc1cc([C@@H]2c3cc4c(cc3[C@H](O)[C@H]3COC(=O)[C@H]23)OCO4)cc(OC)c1OC [PODOFILOX] | 37.9% | 10.3% | 3.3% |
| CCCCCCCCOC(=O)[C@@H]1[C@H](c2cc(OC)c(OC)c(OC)c2)c2cc3c(cc2C2=NOC[C@H]21)OCO3 | 37.9% | 34.5% | 30% |
| COc1cc([C@@H]2c3cc4c(cc3/C(=N/OS(C)(=O)=O)[C@H]3COC(=O)[C@@H]23)OCO4)cc(OC)c1OC | 24.1% | 17.2% | 0% |
| CC(=O)O[C@@H]1C[C@H](O)[C@@]23CO[C@@H](O)[C@]1(C)[C@@H]2C[C@@H](O)[C@]1(C)[C@@H]3C(=O)[C@H](OC(C)=O)[C@@]2(C)[C@H](c3ccoc3)C[C@H]3O[C@]321 [TOOSENDANIN] | 44.8% | 13.8% | 6.7% |
| COc1cc([C@@H]2c3cc4c(cc3C3=NOC[C@H]3[C@@H]2COC(=O)c2ccc([N+](=O)[O-])cc2)OCO4)cc(OC)c1OC | 58.6% | 37.9% | 26.7% |
| COc1cc([C@@H]2c3cc4c(cc3C3=NOC[C@H]3[C@@H]2COC(=O)Cc2ccccc2)OCO4)cc(OC)c1OC | 20.7% | 6.9% | 6.7% |
| CCOC(=O)[C@@H]1[C@H](c2cc(OC)c(OC)c(OC)c2)c2cc3c(cc2C2=NOC[C@H]21)OCO3 | 44.8% | 31% | 20% |
| COc1cc([C@@H]2c3cc4c(cc3C3=NOC[C@H]3[C@@H]2COC(=O)c2cccc(F)c2)OCO4)cc(OC)c1OC | 55.2% | 34.5% | 23.3% |
| COc1cc([C@@H]2c3cc4c(cc3C3=NOC[C@H]3[C@@H]2C(=O)OCc2ccccc2)OCO4)cc(OC)c1OC | 37.9% | 31% | 23.3% |
| CCCCOC(=O)[C@@H]1[C@H](c2cc(OC)c(OC)c(OC)c2)c2cc3c(cc2C2=NOC[C@H]21)OCO3 | 58.6% | 34.5% | 23.3% |
| CCCC(=O)OC[C@@H]1[C@H](c2cc(OC)c(OC)c(OC)c2)c2cc3c(cc2C2=NOC[C@H]21)OCO3 | 34.5% | 13.8% | 6.7% |
| COc1cc([C@@H]2c3cc4c(cc3C3=NOC[C@H]3[C@@H]2C(=O)OCCc2ccccc2)OCO4)cc(OC)c1OC | 41.4% | 27.6% | 20% |
